Active and inactive are the calls of the source. No cut-off for these calls is given here.
What was measured:
PC-12 [1] = test: Neuroprotection against H2O2-induced cell death in rat PC12 cells assessed as cell viability at 10 uM preincubated for 3 hrs followed by H2O2 stimulation measured after 2 hrs by MTT assay (reference value: 25.2 to 41.8%); format: functional; conditions: read-out: Activity
[2] = Metal chelating activity assessed as compound-Zn2+ complex formation at 20 uM after 30 mins by UV-visible spectrophotometric analysis
Summary of the method: (§1)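 Compound (final 20 µM in methanol) mixed with metal salt (CuCl2, FeSO4, ZnCl2, AlCl3, MgCl2 or CaCl2, final 20 µM in methanol). After 30 min at room temperature, UV spectra recorded from 200 to 500 nm in 1-cm quartz cells on a dual-beam spectrophotometer.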

Acetylcholinesterase [3] = biological target: T1, Acetylcholinesterase (Electrophorus electricus, UniProt O42275); test: Inhibition of electric eel AChE using acetylthiocholine iodide as substrate pretreated for 5 mins followed by substrate addition by Ellman's method
T1 sequence (O42275 whole entry): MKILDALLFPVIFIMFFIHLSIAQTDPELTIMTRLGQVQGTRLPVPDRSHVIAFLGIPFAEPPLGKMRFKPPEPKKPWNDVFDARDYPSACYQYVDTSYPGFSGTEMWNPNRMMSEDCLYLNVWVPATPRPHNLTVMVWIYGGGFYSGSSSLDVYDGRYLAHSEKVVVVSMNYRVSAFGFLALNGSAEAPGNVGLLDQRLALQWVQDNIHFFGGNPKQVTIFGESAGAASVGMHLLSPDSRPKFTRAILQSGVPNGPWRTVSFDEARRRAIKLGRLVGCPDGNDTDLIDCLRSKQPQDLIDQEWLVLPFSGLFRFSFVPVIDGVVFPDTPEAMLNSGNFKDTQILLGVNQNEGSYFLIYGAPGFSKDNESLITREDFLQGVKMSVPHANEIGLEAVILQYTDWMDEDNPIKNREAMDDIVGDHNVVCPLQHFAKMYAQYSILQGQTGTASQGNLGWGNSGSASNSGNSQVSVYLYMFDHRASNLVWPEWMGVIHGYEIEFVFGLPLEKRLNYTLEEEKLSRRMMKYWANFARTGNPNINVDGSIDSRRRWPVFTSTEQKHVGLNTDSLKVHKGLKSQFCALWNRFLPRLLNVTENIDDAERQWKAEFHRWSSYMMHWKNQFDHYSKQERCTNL

[4] = Metal chelating activity assessed as compound-Mg2+ complex formation at 20 uM after 30 mins by UV-visible spectrophotometric analysis; summary of the method: as §1
[5] = biological target: Amyloid-beta precursor protein (Homo sapiens) (UniProt P05067); test: Inhibition of amyloid beta (1 to 42) (unknown origin) self-induced aggregation at 100 uM incubated for 48 hrs by thioflavin-T fluorescence assay relative to control
Amyloid-beta precursor protein (Homo sapiens), sequence (P05067 whole entry): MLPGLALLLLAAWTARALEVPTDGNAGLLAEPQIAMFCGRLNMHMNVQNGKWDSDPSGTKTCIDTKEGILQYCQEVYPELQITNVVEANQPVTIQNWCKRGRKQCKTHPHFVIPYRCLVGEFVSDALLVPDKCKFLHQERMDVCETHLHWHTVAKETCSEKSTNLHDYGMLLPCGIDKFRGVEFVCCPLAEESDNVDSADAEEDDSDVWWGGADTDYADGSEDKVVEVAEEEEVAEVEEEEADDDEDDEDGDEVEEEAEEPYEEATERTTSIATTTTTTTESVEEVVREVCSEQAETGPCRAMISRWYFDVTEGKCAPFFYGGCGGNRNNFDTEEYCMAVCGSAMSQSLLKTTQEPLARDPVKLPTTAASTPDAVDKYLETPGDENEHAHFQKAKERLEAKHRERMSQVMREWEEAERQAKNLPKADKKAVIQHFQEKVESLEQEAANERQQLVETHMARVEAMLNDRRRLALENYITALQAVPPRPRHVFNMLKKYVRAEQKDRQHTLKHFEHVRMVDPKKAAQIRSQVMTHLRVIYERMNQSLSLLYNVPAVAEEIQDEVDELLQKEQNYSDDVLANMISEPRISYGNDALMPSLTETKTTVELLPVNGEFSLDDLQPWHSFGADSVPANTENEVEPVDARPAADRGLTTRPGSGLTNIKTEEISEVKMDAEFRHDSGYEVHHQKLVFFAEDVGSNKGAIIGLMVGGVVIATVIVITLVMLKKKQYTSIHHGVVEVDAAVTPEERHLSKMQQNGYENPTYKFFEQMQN

PC-12 [6] = test: Inhibition of H2O2-induced ROS generation in rat PC12 cells assessed as intracellular ROS level at 5 uM preincubated for 6 hrs followed by H2O2 addition measured after 18 hrs by DCFH-DA staining based fluorimetric method relative to control; format: functional; set-up: scale not given: the % may be the effect or the level left
Summary of the method: (§2)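 PC12 cells at 1×10^4/well in RPMI with 10% FBS and penicillin/streptomycin, 24 h at 37 °C, 5% CO2. Test samples (1, 5, 10, 50 µM; ≤0.5% DMSO) for 6 h, PBS wash, then H2O2 150 µM for 18 h. Loaded with 10 µM DCFH-DA for 30 min at 37 °C in the dark, washed twice. DCF fluorescence read at ex 485/em 528 nm as % of untreated control. Three independent experiments, mean ± SEM.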

[7] = Metal chelating activity assessed as compound-Al3+ complex formation at 20 uM after 30 mins by UV-visible spectrophotometric analysis; summary of the method: as §1
PC-12 [8] = test: Neuroprotection against H2O2-induced cell death in rat PC12 cells assessed as cell viability at 20 uM preincubated for 3 hrs followed by H2O2 stimulation measured after 2 hrs by MTT assay (reference value: 25.2 to 41.8%); format: functional; conditions: read-out: Activity
SH-SY5Y = test: Neuroprotection against H2O2-induced cell death in human SH-SY5Y cells assessed as cell viability at 10 uM preincubated for 3 hrs followed by H2O2 addition measured after 24 hrs by MTT assay relative to control; format: functional; conditions: read-out: Activity
Summary of the method: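 SH-SY5Y cells grown in DMEM with 10% FBS, 1% L-glutamine and antibiotics, 5×10^3/well. Compound (10 or 50 µM) for 3 h before 250 µM H2O2, then 24 h incubation. MTT read at 570 nm after DMSO solubilization. Viability as blank-corrected % of untreated control; three independent experiments, mean ± SEM.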

PC-12 [9] = test: Inhibition of H2O2-induced ROS generation in rat PC12 cells preincubated for 6 hrs followed by H2O2 addition measured after 18 hrs by DCFH-DA staining based fluorimetric method; format: functional, cell-based; summary of the method: as §2
[10] = biological target: Acetylcholinesterase (Electrophorus electricus) (UniProt O42275); test: Mixed-type inhibition of electric eel AChE using varying levels of acetylthiocholine iodide as substrate pretreated for 5 mins followed by substrate addition by Lineweaver-Burk plot analysis
Acetylcholinesterase (Electrophorus electricus), sequence (O42275 24-633 limits assumed): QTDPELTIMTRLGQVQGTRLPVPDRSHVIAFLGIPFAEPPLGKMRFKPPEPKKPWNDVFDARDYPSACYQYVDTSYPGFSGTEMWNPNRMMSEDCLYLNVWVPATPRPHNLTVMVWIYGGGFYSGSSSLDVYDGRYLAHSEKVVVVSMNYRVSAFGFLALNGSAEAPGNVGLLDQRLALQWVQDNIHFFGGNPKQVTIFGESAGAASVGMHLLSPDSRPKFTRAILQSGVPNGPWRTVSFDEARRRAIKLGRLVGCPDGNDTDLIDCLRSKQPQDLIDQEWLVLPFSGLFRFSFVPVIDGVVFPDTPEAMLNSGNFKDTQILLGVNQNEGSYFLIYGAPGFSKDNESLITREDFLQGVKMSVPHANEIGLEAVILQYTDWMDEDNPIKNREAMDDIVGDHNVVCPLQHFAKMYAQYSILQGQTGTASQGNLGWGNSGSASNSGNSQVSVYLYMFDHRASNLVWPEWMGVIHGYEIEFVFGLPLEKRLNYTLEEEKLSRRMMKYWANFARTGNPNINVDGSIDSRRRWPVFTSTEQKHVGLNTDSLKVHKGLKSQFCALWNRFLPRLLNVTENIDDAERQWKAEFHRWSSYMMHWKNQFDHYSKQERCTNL
Summary of the method: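 Electric eel AChE (5 IU/mL) by Ellman method in 0.1 M phosphate buffer pH 8.0 with DTNB. Inhibitor was preincubated 5 min, then acetylthiocholine iodide was added at different concentrations. Absorbance followed at 412 nm. Inhibition type from reciprocal Lineweaver-Burk plots; Ki from a secondary replot of slope vs inhibitor concentration.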

PC-12 [11] = test: Neuroprotection against H2O2-induced cell death in rat PC12 cells assessed as cell viability at 0.1 uM preincubated for 3 hrs followed by H2O2 stimulation measured after 2 hrs by MTT assay (reference value: 25.2 to 41.8%); format: functional; conditions: read-out: Activity
PC-12 [12] = test: Neuroprotection against H2O2-induced cell death in rat PC12 cells assessed as cell viability at 5 uM preincubated for 3 hrs followed by H2O2 stimulation measured after 2 hrs by MTT assay (reference value: 25.2 to 41.8%); format: functional; conditions: read-out: Activity
Cholinesterase = Cholinesterase (Equus caballus, UniProt P81908); test: Inhibition of equine serum BuChE using butyrylthiocholine iodide as substrate pretreated for 5 mins followed by substrate addition by Ellman's method
Cholinesterase, sequence (P81908 whole entry): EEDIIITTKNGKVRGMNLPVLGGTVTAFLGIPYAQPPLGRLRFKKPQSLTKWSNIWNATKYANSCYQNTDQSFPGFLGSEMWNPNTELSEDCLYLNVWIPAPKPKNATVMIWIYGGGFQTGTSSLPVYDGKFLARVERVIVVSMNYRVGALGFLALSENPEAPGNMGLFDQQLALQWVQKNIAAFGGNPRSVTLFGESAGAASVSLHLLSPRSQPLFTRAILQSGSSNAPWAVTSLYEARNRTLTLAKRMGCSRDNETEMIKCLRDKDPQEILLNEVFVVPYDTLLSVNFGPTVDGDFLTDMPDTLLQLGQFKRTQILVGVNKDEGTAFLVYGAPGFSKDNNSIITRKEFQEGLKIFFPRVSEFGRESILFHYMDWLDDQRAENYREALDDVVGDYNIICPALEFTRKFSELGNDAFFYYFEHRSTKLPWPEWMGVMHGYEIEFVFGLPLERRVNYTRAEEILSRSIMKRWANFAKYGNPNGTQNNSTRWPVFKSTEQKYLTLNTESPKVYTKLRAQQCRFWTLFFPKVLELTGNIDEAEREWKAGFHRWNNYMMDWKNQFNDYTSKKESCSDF
Summary of the method: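 Ellman assay with horse serum BuChE (5 IU/mL) in 0.1 M phosphate buffer pH 8.0 with DTNB. Compound was preincubated with enzyme 5 min, then butyrylthiocholine iodide was added. Absorbance read at 412 nm. IC50 from a log concentration vs % inhibition curve; triplicate runs.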

PC-12 [13] = test: Neuroprotection against H2O2-induced cell death in rat PC12 cells assessed as increase in cell viability preincubated for 3 hrs followed by H2O2 stimulation measured after 2 hrs by MTT assay; format: functional, cell-based
PC-12 [14] = test: Neuroprotection against H2O2-induced cell death in rat PC12 cells assessed as cell viability at 50 uM preincubated for 3 hrs followed by H2O2 stimulation measured after 2 hrs by MTT assay (reference value: 25.2 to 41.8%); format: functional; conditions: read-out: Activity
Acetylcholinesterase [15] = biological target: T1, Acetylcholinesterase; test: Non-competitive inhibition of electric eel AChE using varying levels of acetylthiocholine iodide as substrate pretreated for 5 mins followed by substrate addition by Lineweaver-Burk plot analysis
PC-12 [16] = test: Cytotoxicity against rat PC12 cells assessed as effect on cell viability at 1 to 50 uM by MTT assay; format: cell-based; conditions: pc-12, 50 µM
PC-12 [17] = test: Neuroprotection against H2O2-induced cell death in rat PC12 cells assessed as cell viability at 1 uM preincubated for 3 hrs followed by H2O2 stimulation measured after 2 hrs by MTT assay (reference value: 25.2 to 41.8%); format: functional; conditions: read-out: Activity
[18] = Metal chelating activity assessed as compound-Ca2+ complex formation at 20 uM after 30 mins by UV-visible spectrophotometric analysis; summary of the method: as §1
[19] = biological target: Acetylcholinesterase (Homo sapiens) (UniProt P22303); test: Potency index, ratio of compound effect to donepezil effect for inhibition of recombinant human AChE-induced amyloid beta (1 to 42) aggregation at 100 uM
Acetylcholinesterase (Homo sapiens), sequence (P22303 whole entry): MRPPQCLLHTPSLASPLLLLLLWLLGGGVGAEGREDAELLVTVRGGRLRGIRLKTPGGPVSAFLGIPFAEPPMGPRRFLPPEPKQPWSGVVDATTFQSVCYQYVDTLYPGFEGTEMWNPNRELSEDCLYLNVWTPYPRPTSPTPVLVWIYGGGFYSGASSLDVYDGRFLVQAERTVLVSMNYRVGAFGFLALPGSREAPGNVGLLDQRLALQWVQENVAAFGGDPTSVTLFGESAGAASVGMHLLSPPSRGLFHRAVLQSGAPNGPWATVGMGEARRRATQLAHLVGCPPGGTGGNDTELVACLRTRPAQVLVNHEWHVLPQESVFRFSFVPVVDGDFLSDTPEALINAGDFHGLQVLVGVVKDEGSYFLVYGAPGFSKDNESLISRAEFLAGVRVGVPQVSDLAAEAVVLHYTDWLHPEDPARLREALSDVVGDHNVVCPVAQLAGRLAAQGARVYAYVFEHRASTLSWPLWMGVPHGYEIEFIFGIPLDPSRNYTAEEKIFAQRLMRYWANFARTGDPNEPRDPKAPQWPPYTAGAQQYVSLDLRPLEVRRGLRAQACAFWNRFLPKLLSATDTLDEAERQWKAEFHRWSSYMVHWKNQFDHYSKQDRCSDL
Summary of the method: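 Prefibrillated Aβ1-42 (prepared 72 h at 37 °C in PBS/1% ammonium hydroxide) was coincubated with human recombinant AChE (0.01 u/mL) in 0.05 M KP buffer pH 7.4, 37 °C, 48 h, with or without compound or donepezil at 100 µM. ThT added; fluorescence read at ex 448/em 490 nm. % inhibition from intensities with vs without inhibitor; three experiments.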

[20] = Inhibition of soybean 15-LOX assessed as reduction in conversion of linoleic acid to 13-hydroperoxylinoleic acid by spectrophotometric method; set-up: species or system Glycine max
Summary of the method: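 Soybean lipoxygenase type 1-B (final 167 U/mL) with compound (DMSO stock diluted in 0.1 M phosphate buffer pH 8) and linoleic acid (134 mM in ethanol) at room temperature. Formation of 13-hydroperoxylinoleic acid followed spectrophotometrically at 234 nm.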

In the case of `COc1ccc(-c2cc3ccc(OCCCn4cc(CNC(=O)CCCCC5CCSS5)nn4)cc3oc2=O)cc1OC` (configuration not stated), the viability at 10 µM (PC-12 [1]) is reported as 43.5%, the Activity [2] is reported as “inactive” and the IC50 (Acetylcholinesterase [3]) is reported as 16.4 µM. The Activity [4] was “inactive”, the inhibition [5] was 51.2% and the Activity (PC-12 [6]) was 79.32%. For the same molecule, the Activity [7] was “inactive”, the viability at 20 µM (PC-12 [8]) was 45.6% and the viability at 10 µM (SH-SY5Y) was 64%. The inhibition (PC-12 [9]) was “Dose-dependent effect”, the inhibition [10] was “Active” and the viability at 0.1 µM (PC-12 [11]) was 36.4%. The viability at 5 µM (PC-12 [12]) was 40.6%, the IC50 (Cholinesterase) was 49.4 µM and the Activity (PC-12 [13]) was “Dose-dependent effect”. For the same molecule, the viability at 50 µM (PC-12 [14]) was 49.5%, the Ki (Acetylcholinesterase [15]) was 6.91 µM and the Activity (PC-12 [16]) was “Non-Toxic”. The viability at 1 µM (PC-12 [17]) was 39.3%, the Activity [18] was “inactive” and the Ratio [19] was 2. It also gave an IC50 [20] of over 100 µM.

From ChEMBL document CHEMBL4152262, “Design, synthesis and evaluation of novel multi-target-directed ligands for treatment of Alzheimer's disease based on coumarin and lipoic acid scaffolds” (Eur J Med Chem, 2018)
